The record followed here is article PMC11734723 (Science Advances, 2025).

One assay deals with STIM1/Orai1 (Homo sapiens, UniProt Q13586). Kind of assay: Store-operated Ca2+ entry. In kind it is cell-based. To be noted: Tg 2 μM, 1 mM Ca2+, ELP-004 0 to 1 mM. In outline:
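STIM1–YFP was electroporated into HEK293 cells, which were selected with puromycin (5 µg/ml) and cloned for highest YFP. Orai1–CFP was then added, followed by G418 selection and cloning for highest YFP/CFP and screening for SOCE. Fura2-loaded cells (2 µM, 30 min, RT) were held 10 min in Ca²⁺-free pH 7.2 buffer with thapsigargin (2 µM) and test compound. After baseline, 1 mM Ca²⁺ was added; the read-out was the 340/380 ratio.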

Another assay has as its target T1, TRPC5 (Homo sapiens, UniProt Q9UL62).
T1 sequence (Q9UL62 1-973): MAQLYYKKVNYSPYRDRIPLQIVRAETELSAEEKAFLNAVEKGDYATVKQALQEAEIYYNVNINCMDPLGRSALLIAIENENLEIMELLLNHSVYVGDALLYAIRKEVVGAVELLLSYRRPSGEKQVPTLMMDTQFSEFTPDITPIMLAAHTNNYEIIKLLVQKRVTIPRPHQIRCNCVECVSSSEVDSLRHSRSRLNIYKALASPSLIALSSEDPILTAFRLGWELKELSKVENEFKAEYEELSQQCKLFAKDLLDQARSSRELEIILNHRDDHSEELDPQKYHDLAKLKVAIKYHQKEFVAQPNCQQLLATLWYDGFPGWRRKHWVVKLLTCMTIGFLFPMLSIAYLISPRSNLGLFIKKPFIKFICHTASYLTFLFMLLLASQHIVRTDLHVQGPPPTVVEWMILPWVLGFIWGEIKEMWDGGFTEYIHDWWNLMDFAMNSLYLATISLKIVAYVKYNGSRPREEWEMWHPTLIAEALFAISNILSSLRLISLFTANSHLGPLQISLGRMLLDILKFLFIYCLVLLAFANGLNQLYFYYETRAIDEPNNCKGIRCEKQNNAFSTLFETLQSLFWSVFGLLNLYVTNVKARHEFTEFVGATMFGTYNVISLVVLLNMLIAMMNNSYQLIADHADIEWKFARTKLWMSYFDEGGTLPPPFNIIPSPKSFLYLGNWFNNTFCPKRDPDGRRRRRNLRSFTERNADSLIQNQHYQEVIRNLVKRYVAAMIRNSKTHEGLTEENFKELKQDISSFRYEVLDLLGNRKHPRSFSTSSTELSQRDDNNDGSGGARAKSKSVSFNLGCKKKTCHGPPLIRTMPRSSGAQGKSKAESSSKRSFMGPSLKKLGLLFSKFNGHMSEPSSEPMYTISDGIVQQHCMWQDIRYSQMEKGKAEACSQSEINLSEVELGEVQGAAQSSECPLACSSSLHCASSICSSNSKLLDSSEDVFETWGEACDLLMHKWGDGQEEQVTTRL
Kind of assay: Carbachol-induced Sr2+ entry in TRPC5-overexpressing HEK293 cells. In kind it is cell-based. Conditions: read-out: IC50 of Cch-induced Sr2+ entry; Cch 100 nM, Sr2+ 3 mM. In outline:
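HEK293 cells were electroporated with GFP-tagged TRPC4, TRPC5 or TRPC7, plated after 24 h and cultured 48 h under selection; only high-GFP cells were analysed. Coverslip cells were loaded with Fura2 (2 µM) and treated with carbachol (100 nM) plus test compound (0 to 100 µM). Entry was measured after adding Sr²⁺ (3 mM), read as the 340/380 ratio; n = 3 to 5.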

Assay [1] deals with Cch-induced ER Ca2+ release. Kind of assay: Carbachol-induced ER Ca2+ release in TRPC-overexpressing HEK293 cells. It counts as cell-based. To be noted: ELP-004 1 nM to 100 μM.
A further assay deals with murine BMSMCs. The experiment in a line: Pit assay on osteo-assay surface plates, murine BMSMC-derived osteoclasts. Conditions: ELP-004 100 nM. In kind it is cell-based, mouse. In outline:
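Murine BMSMC osteoclasts were grown on synthetic bone-mimetic surface plates with ±test compound (100 nM), fed every 3–5 days, and assayed on days 7, 14 and 21. Cells were removed with 10% bleach (5 min). Matrix was stained with 1% silver nitrate under UV for 20–45 min, treated with 2.5% sodium thiosulphate and dehydrated in ethanol. Average size of 10–30 pits was measured.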

Assay [2] concerns TRPC4^−/− and TRPC(1–7)^−/− BMSMCs. The experiment in a line: Osteoclastogenesis from TRPC4−/− and TRPC. In kind it is cell-based, mouse. In outline: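 Myeloid cells from bone marrow and spleen of TRPC4−/− and TRPC(1–7)−/− mice were cultured in αMEM, 10% FBS and mCSF (50 ng/ml). RANKL (1 or 100 ng/ml) was added at 24 h, and TNFα (2 ng/ml) and test compound (100 nM) 2–3 days later as indicated. Cultures ran 14–21 days with feeding every 3–5 days before TRAP, Ca²⁺ and pit read-outs.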

For the next assay, the system named is Human PBMCs. Kind of assay: TRAP staining, multinucleation and cell size of human PBMC-derived osteoclasts. It counts as cell-based. To be noted: ELP-004 100 nM; for effect on multinucleation: 14 days. The gist of the method: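 Human PBMCs were grown with human mCSF (50 ng/ml) plus RANKL (100 ng/ml), or RANKL (1 ng/ml) with TNFα (2 ng/ml), ±test compound (100 nM), for 14 days. Cells were fixed with 2% PFA (30 min, RT) and stained for TRAP with ELF-97 (200 µM) in acetate/nitrite/tartrate buffer (15 min, RT). After permeabilisation, nuclei were counterstained with 7-AAD. Confocal images were scored for TRAP intensity, TRAP-positive cells and nuclei per cell.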

Chain of STIM1/Orai1 (Q13586 23-685, species assumed): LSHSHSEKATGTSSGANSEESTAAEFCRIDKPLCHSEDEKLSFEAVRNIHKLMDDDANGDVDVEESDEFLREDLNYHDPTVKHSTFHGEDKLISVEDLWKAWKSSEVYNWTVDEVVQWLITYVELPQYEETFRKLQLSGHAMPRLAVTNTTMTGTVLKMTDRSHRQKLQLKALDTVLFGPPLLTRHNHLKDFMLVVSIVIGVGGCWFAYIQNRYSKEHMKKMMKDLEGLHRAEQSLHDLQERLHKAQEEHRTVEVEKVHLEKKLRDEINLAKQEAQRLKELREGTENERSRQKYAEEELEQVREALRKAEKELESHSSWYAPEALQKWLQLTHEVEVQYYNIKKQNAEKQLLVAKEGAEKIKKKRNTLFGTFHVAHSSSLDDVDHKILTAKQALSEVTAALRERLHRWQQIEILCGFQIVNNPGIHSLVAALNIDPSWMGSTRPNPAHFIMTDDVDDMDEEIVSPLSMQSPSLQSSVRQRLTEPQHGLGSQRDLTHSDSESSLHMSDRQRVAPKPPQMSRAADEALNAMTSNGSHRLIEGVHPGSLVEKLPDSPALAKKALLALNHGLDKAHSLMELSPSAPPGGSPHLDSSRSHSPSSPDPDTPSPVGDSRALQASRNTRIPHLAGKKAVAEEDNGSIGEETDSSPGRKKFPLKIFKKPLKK

Usually IC50 stands for the concentration that inhibits the measured activity by half. In the case of `CCC(=O)N(C)c1ccc(Cl)c(Cl)c1` [ELP-004], the “effect on STIM1/Orai1-mediated Ca2+ entry” value at STIM1/Orai1 is given as “largely unaffected”. The IC50 on TRPC5 amounted to 0.0115 µM. In addition, the “effect on Cch-induced ER Ca2+ release” value in assay [1] is on record as “no effect”. Also, the “effect on matrix degradation” value with murine BMSMCs (LTB4/RANKL) is recorded as “potent inhibition”. For the same molecule, the “effect on pit formation (matrix degradation)” value with murine BMSMCs (RANKL (100 ng/ml)) is “significant ELP-004–induced inhibition observed on day 21”. Besides, in the assay on murine BMSMCs (TNFα/RANKL), the “effect on matrix degradation” value is given as “completely abolished”. Further, the “effect on intracellular Ca2+” value in assay [2] (RANKL or RANKL/TNFα osteoclasts from knockout BMSMCs) was “no effect”. Further, in assay [2] (knockout BMSMCs), the “effect on TRAP expression” value is listed as “no effect”, the “effect on cell size” value was “no effect”, the effect on multinucleation entry is “no effect” and the “effect on pit formation” value is reported as “no effect”. Also, in the assay on Human PBMCs (RANKL), the effect on multinucleation result is on record as “significantly inhibited”, the “effect on intensity of TRAP+ cells” value is listed as “not intensity” and the “effect on number of TRAP+ cells” value is on record as “inhibited the number”. Further, the “effect on cell size” value with Human PBMCs (TNFα-induced osteoclasts) is “significantly reduced”. In the assay on Human PBMCs (TNFα/RANKL), the effect on multinucleation entry is “significantly inhibited”, the “effect on intensity of TRAP+ cells” value is on record as “inhibited” and the “effect on number of TRAP+ cells” value was “inhibited”.
